ChEMBL document CHEMBL1125318, “4-substituted thiophene- and furan-2-sulfonamides as topical carbonic anhydrase inhibitors” (J Med Chem, 1992)
Several values for one entry are separate records, joined by “and”; a condition that tells them apart may be missing. Equal values may be shown once. Activity calls are given as the source filed them. The rule behind the calls is not given here.

Key:
[1] = Ionization constant (pKa); assay type: physicochemical
Outline: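 The half-neutralization point was found by titration with 0.5 N NaOH and 0.5 N HCl in 30% EtOH–H2O using a glass electrode.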

Oryctolagus cuniculus [2] = assay: Ability to penetrate the albino rabbit eye and to inhibit the target enzyme in an homogenate of the iris-ciliary body at 1 hr postdosing, ex vivo when dosed in 0.5% aqueousi (hydroxymethyl) cellulose.; assay type: functional
Outline: (§1)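 Albino rabbits received one 50 μL drop of test suspension topically; 1 h after dosing the iris-ciliary body was homogenized and its carbonic anhydrase activity measured ex vivo. Screening used 0.5%, with lower concentrations for some compounds. Reference suspensions were given as 0.1% in 0.5% aqueous (hydroxyethyl)cellulose.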

Carbonic anhydrase 2 [3] = biological target: T1, Carbonic anhydrase 2 (Homo sapiens, UniProt P00918); assay: Inhibition of human carbonic anhydrase II; settings: read-out: I50
Outline: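 CA II was affinity-purified from human erythrocytes. CO2 hydration was assayed by pH stat in 0.02 M Tris chloride, pH 8.6, at 2 °C with CO2–air (5:95) bubbled at 150 mL/min. The 0.025 N NaOH volume needed to hold pH 8.3 over 3 min was recorded, with inhibitor added before enzyme. I50 was read from semilog plots of % inhibition versus log concentration.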

Oryctolagus cuniculus [4] = assay: Ability to penetrate the albino rabbit eye and to inhibit the target enzyme in an homogenate of the iris-ciliary body at 1 hr postdosing, ex vivo when dosed in 0.1% aqueousi (hydroxymethyl) cellulose.; assay type: functional; outline: as §1
[5] = Partition coefficient (logD7.4); assay type: physicochemical; settings: octanol/water, pH 7.4
Outline: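 Compound was equilibrated between 1-octanol and 0.1 ionic strength pH 7.4 phosphate buffer; each phase was quantified by UV spectrophotometry.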

[6] = Solubility (pH 7.4, 25 degree C); assay type: physicochemical; settings: buffer, read-out: S
[7] = Aqueous solubility (25 degree C); assay type: physicochemical; settings: read-out: S
Oryctolagus cuniculus [8] = assay: Ability to penetrate the albino rabbit eye and to inhibit the target enzyme in an homogenate of the iris-ciliary body at 1 hr postdosing, ex vivo when dosed in 0.05% aqueousi (hydroxymethyl) cellulose.; assay type: functional; outline: as §1
Carbonic anhydrase 2 [9] = biological target: T1, Carbonic anhydrase 2; assay: Compound was tested in vitro for binding affinity against human carbonic anhydrase II; (ki*10e-9)
Outline: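 Fluorescence competition against dansylamide used purified human erythrocyte CA II (1×10^-7 M) and dansylamide (2×10^-6 M) in pH 7.4, 0.1 ionic strength phosphate buffer at 37 °C. Excitation was 280 nm and emission 460 nm, with stepwise addition of test compound in buffer.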

Oryctolagus cuniculus [10] = species on record: Oryctolagus cuniculus; assay: Maximum Intraocular pressure reduction in alpha-CT rabbits at the dose (as a 50 microL drop of suspension in 0.5% aqueous cellulose); assay type: functional
Outline: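 α-Chymotrypsinized rabbits received a 50 μL topical drop of test suspension. IOP was read before dosing and at 0.5, 1, 2, 3, 4 and 5 h after. The value is the maximum fall from the pre-dose reading. Parallel control groups got a drop of 0.5% aqueous (hydroxyethyl)cellulose.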

[11] = Solubility measured in water; assay type: physicochemical; settings: read-out: S
Outline: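 Solubility was measured in water at 25 °C.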

[12] = Solubility measured pH 7.4 at 25 degree C; assay type: physicochemical; settings: buffer, read-out: S

| SMILES | Inhibition (Oryctolagus cuniculus [2]) | IC50 (Carbonic anhydrase 2 [3]) | Inhibition (Oryctolagus cuniculus [4]) | other results |
| --- | --- | --- | --- | --- |
| COc1ccc(S(=O)(=O)c2csc(S(N)(=O)=O)c2)cc1 | 68% | 45 nM | – | pKa [1]: 8.78 |
| Cc1ccc(S(=O)(=O)c2csc(S(N)(=O)=O)c2)cc1 | 86% | 3.2 nM | – | – |
| CCCCNCc1ccc(S(=O)(=O)c2csc(S(N)(=O)=O)c2)cc1.Cl | 87% | 29 nM | 48% | – |
| CN1CCN(Cc2ccc(S(=O)(=O)c3csc(S(N)(=O)=O)c3)cc2)CC1.Cl | 92% | 11 nM | 90% | logD [5]: 0.38; pKa [1]: 9.25; solubility [6]: > 56 mg/mL; solubility [7]: > 43 mg/mL; Inhibition (Oryctolagus cuniculus [8]): 29% |
| CC(C)CN(C)Cc1cc(C(=O)c2csc(S(N)(=O)=O)c2)ccc1O.Cl | 58% | 9 nM | – | – |
| CC(C)(C)NCc1ccc(S(=O)(=O)c2csc(S(N)(=O)=O)c2)cc1.Cl | 61% | 36 nM | – | logD [5]: -0.143; pKa [1]: 9.3; solubility [7]: 4.5 mg/mL |
| Cl.NS(=O)(=O)c1cc(C(=O)c2cccc(CN3CCOCC3)c2)cs1 | 90% | 5 nM | – | logD [5]: 1.11; pKa [1]: 9.03; solubility [7]: 4.8 mg/mL; Ki (Carbonic anhydrase 2 [9]): 10.8 nM |
| CN(C)Cc1cc(S(=O)(=O)c2csc(S(N)(=O)=O)c2)ccc1O.Cl | 57% | 9 nM | 40% | – |
| CCCCNCc1ccc(C(=O)c2csc(S(N)(=O)=O)c2)cc1.Cl | 95% | 12 nM | 68% | logD [5]: 0.568; pKa [1]: 9.32; solubility [6]: 0.46 mg/mL; solubility [7]: 2.4 mg/mL |
| Cl.NS(=O)(=O)c1cc(S(=O)(=O)c2ccc(CN3CCOCC3)cc2)cs1 | 83% | 7.6 nM | – | logD [5]: 0.978; pKa [1]: 8.84; solubility [6]: 0.85 mg/mL; Ki (Carbonic anhydrase 2 [9]): 1.43 nM |
| Cl.NS(=O)(=O)c1cc(C(=O)c2ccc(CNCc3ccccc3)cc2)cs1 | 81% | 2.4 nM | – | – |
| CN(C)Cc1cc(C(=O)c2csc(S(N)(=O)=O)c2)ccc1O.Cl | 59% | 6.4 nM | – | Ki (Carbonic anhydrase 2 [9]): 34.4 nM |
| CN(C)Cc1cc(S(=O)(=O)c2coc(S(N)(=O)=O)c2)ccc1O.Cl | 81% | 7 nM | 78% | Ki (Carbonic anhydrase 2 [9]): 2.34 nM and 4.9 nM |
| CC(C)CNCc1cccc(S(=O)(=O)c2csc(S(N)(=O)=O)c2)c1.Cl | 84% | 12 nM | – | – |
| COc1ccc(S(=O)(=O)c2coc(S(N)(=O)=O)c2)cc1 | 68% and 97% | 2.5 nM | 95% | logD [5]: 1.17; pKa [1]: 6.32 |
| NS(=O)(=O)c1cc(C(=O)c2ccc(O)cc2)cs1 | 83% | 2.5 nM | – | – |
| Cc1ccc(S(=O)(=O)c2coc(S(N)(=O)=O)c2)cc1 | 96% | 4.2 nM | 36% | – |
| CC(C)CNCc1cccc(C(=O)c2csc(S(N)(=O)=O)c2)c1.Cl | 68% | 13 nM | – | Ki (Carbonic anhydrase 2 [9]): 14.5 nM |
| Cl.NS(=O)(=O)c1cc(S(=O)(=O)c2ccccc2CNCc2ccccn2)cs1 | 88% | 15 nM | 88% | Max IOP reduction (Oryctolagus cuniculus [10]): -6.5 mmHg |
| CC(C)CNCc1ccccc1S(=O)(=O)c1csc(S(N)(=O)=O)c1.Cl | 62% | 18 nM | 47% | Ki (Carbonic anhydrase 2 [9]): 21.1 nM |
| Cc1ccc(C(=O)c2csc(S(N)(=O)=O)c2)cc1 | 26% | 2 nM | – | – |

| SMILES | Inhibition (Oryctolagus cuniculus [2]) | IC50 (Carbonic anhydrase 2 [3]) | Inhibition (Oryctolagus cuniculus [4]) | other results |
| --- | --- | --- | --- | --- |
| NS(=O)(=O)c1cc(S(=O)(=O)c2ccc(O)cc2)cs1 | 82% | 5 nM | – | pKa [1]: 9.2; Ki (Carbonic anhydrase 2 [9]): 8 nM |
| CC(C)NCc1cccc(S(=O)(=O)c2csc(S(N)(=O)=O)c2)c1.Cl | 71% | 22 nM | – | – |
| CCN(CC)Cc1cc(S(=O)(=O)c2csc(S(N)(=O)=O)c2)ccc1O.Cl | 71% | 9 nM | – | – |
| NS(=O)(=O)c1cc(S(=O)(=O)c2ccc(O)cc2)co1 | 54% | 4.2 nM | 100% | – |
| COc1ccc(C(=O)c2coc(S(N)(=O)=O)c2)cc1 | 67% | 2 nM | 13% | – |
| CC(C)CCNCc1cccc(C(=O)c2csc(S(N)(=O)=O)c2)c1.Cl | 82% | 9 nM | – | – |
| CN1CCN(Cc2ccccc2S(=O)(=O)c2csc(S(N)(=O)=O)c2)CC1.Cl | 77% | 23 nM | 65% | logD [5]: 1.13; pKa [1]: 8.8; Max IOP reduction (Oryctolagus cuniculus [10]): -2.7 mmHg; solubility [7]: > 64 mg/mL |
| CCN(CC)Cc1ccc(S(=O)(=O)c2csc(S(N)(=O)=O)c2)cc1O.Cl | 84% | 16 nM | – | – |
| CCN(CC)Cc1cc(S(=O)(=O)c2coc(S(N)(=O)=O)c2)ccc1O.Cl | 82% | 10 nM | 58% | Ki (Carbonic anhydrase 2 [9]): 4 nM |
| CC(C)CN(C)Cc1cc(S(=O)(=O)c2csc(S(N)(=O)=O)c2)ccc1O.Cl | 90% | 5 nM | 26% | – |
| CCC(C)NCc1cccc(S(=O)(=O)c2csc(S(N)(=O)=O)c2)c1.Cl (centres undefined) | 72% | 26 nM | – | logD [5]: 0.477; pKa [1]: 9.05; Max IOP reduction (Oryctolagus cuniculus [10]): -2.3 mmHg; solubility [7]: 20 mg/mL |
| CC(C)CNCc1ccc(S(=O)(=O)c2csc(S(N)(=O)=O)c2)cc1.Cl | 87% | 13 nM | 63% | Ki (Carbonic anhydrase 2 [9]): 6.5 nM |
| Cl.NS(=O)(=O)c1cc(S(=O)(=O)c2ccc(CNCc3ccccn3)cc2)cs1 | 92% | 8 nM | 75% | – |
| CC(C)CNCc1ccc(C(=O)c2csc(S(N)(=O)=O)c2)cc1.Cl | 87% | 4.8 nM | 77% | Max IOP reduction (Oryctolagus cuniculus [10]): inactive |
| NS(=O)(=O)c1cc(S(=O)(=O)c2cccc(O)c2)cs1 | 86% | 2.1 nM | – | – |
| CN1CCN(Cc2ccc(C(=O)c3csc(S(N)(=O)=O)c3)cc2)CC1.Cl | 90% | 4 nM | – | logD [5]: 0.362; pKa [1]: 9.32; solubility [11]: 5 mg/mL; solubility [12]: 2 mg/mL |
| CCN(CC)Cc1cc(C(=O)c2csc(S(N)(=O)=O)c2)ccc1O.Cl | 55% | 7 nM | 54% | Ki (Carbonic anhydrase 2 [9]): 18.6 nM |
| Cl.NS(=O)(=O)c1cc(C(=O)c2ccc(CN3CCOCC3)cc2)cs1 | 73% | 3.7 nM | – | logD [5]: 1.18; pKa [1]: 9.28; solubility [11]: 12.1 mg/mL; Max IOP reduction (Oryctolagus cuniculus [10]): -2.2 mmHg; solubility [6]: 0.07 mg/mL; Ki (Carbonic anhydrase 2 [9]): 3.32 nM |
| CC(C)CNCc1ccc(S(=O)(=O)c2csc(S(N)(=O)=O)c2)cc1O | – | 14 nM | – | – |
| CNCc1ccc(C(=O)c2csc(S(N)(=O)=O)c2)cc1.Cl | 67% | 4.5 nM | 13% | – |
| COc1ccc(C(=O)c2csc(S(N)(=O)=O)c2)cc1 | 31% | 3.2 nM | – | – |
